# NTR1 ag: agonists of human NTR1, primary screen, imaging, U2OS cells, beta-arrestin-GFP, high content; Neurotensin receptor type 1 (Homo sapiens), P30989; 330,000 compounds, 0.17% hits; AID 493036, 2011; NTR1-U2OS beta-arrestin-GFP spot imaging, agonist mode; activation, % at 20 µM;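 active = activation at or above 40% of the spot to cytoplasm intensity ratio, with at least 20 cells analyzed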;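 also: 0% = DMSO without peptide and 100% = 100 nM NTR1 peptide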
# Target sequence (P30989 whole entry, looked up): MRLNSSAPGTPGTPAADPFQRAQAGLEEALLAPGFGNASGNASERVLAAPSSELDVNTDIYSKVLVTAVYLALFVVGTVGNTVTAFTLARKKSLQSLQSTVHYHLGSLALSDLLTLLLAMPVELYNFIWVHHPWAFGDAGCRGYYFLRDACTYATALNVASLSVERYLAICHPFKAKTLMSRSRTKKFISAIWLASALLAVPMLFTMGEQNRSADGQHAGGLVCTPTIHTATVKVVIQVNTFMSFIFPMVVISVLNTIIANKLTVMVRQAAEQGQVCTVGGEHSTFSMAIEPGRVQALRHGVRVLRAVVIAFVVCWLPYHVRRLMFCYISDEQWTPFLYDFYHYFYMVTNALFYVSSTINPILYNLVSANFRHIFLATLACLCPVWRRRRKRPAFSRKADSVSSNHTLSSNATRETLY
# TAAR1 agonist: human TAAR1 agonists, primary screen, Fluo-8 calcium fluorescence, CHO RD-HGA16 cells | Trace amine-associated receptor 1 (Homo sapiens), Q96RJ0 | vehicle wells 0%, saturating PEA agonist 100% | activation, % at 3 µM | 360,000 compounds, 0.99% hits | AID 624467, 2012;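 active = activation above the mean activation of all test compounds in the run plus 3 SD, cut at about 38% in these data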
#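 Benchmarks: low control DMSO, high control PEA (EC100); System: CHO RD-HGA16 cells carrying human TAAR1 plus Gα16; Detection: Fluo-8 fluorescence, 5 s baseline then 140 s kinetic read; Schedule: 17-24 h plating, Fluo-8 75 min 37 °C, 30 min RT; Read-out basis: % activation from peak over basal fluorescence ratio, DMSO-to-PEA scaled.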
# CHO parental Ca: ATP-evoked calcium signal inhibitors, parental CHO, primary screen, counter-screen for OX1R antagonist project, cell-based, fluorescence, Fluo-8 calcium dye | parental CHO-K1, ATP-induced calcium, Fluo-8 fluorescence | inhibition, % at 5.6 µM | 330,000 compounds, 0.63% hits | AID 463079, 2010;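 active = inhibition above that plate's mean sample inhibition plus 3 SD, cut at about 26% in these data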;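 also: 0% = ATP-challenged DMSO wells and 100% = DMSO wells without ATP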
#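 Assay system: untransfected parental CHO cell line. Also added: ATP agonist challenge. Dosing: one dose, 5.6 µM nominal. Measured by: Fluo-8 fluorescence. Read-out: % inhibition. Benchmarks: ATP wells versus no-ATP DMSO wells. Repeats: no replicates.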
# OX1R antag-1: OX1R (HCRTR1) antagonists, primary screen, fluorescence, CHO/OX1R cells, Fluo-8 calcium, orexin A | 330,000 compounds, 0.43% hits | Fluo-8 calcium fluorescence | Orexin/Hypocretin receptor type 1 (Homo sapiens), O43613 | AID 434989, 2010 | inhibition, % at 5 µM;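 active = inhibition above its plate's threshold, mean inhibition of all tested compounds on the plate plus 3 SD, cut at about 37% in these data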;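 also: 0% = orexin A challenge wells and 100% = SB-334867-A antagonist wells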
# TAAR1 antagonist: human TAAR1 antagonists, primary screen, Fluo-8 calcium fluorescence, CHO RD-HGA16 cells; Trace amine-associated receptor 1 (Homo sapiens), Q96RJ0; antagonist; inhibition, % at 3 µM; 360,000 compounds, 1.5% hits; AID 624466, 2012;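 active = inhibition above a per-plate cutoff, the mean inhibition of test compounds on that plate plus 3 SD, cut at about 49% in these data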;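 also: 0% = DMSO plus EC80 beta-PEA response and 100% = DMSO alone without agonist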
#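 Assay system: RD-HGA16 CHO cells with stable hTAAR1 and Gα16 / Reagent: EC80 β-phenethylamine stimulus / Doses: 3 µM, single point / Timing: dye loading 75 min at 37 °C, then 30 min room temperature / Measured by: Fluo-8 intracellular calcium dye fluorescence, real-time kinetic reads / Controls: vehicle wells and EC80 agonist wells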
# OX1R antag-2: antagonists of human orexin 1 receptor (OX1R). 330,000 compounds, 1.8% hits. AID 485270, 2010. inhibition, % at 6.6 µM. Orexin/Hypocretin receptor type 1 (Homo sapiens), O43613. OX1R-expressing cells, FRET antagonist read-out; in the data active = inhibition mostly above about 38%, no sharp cut-off; inactive = mostly below about 40%;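 also: 0% = agonist challenge alone and 100% = reference antagonist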
# nonsel antag count: nonselective antagonists in TAAR1 counter-screen cells, counter-screen for hTAAR1 antagonist project, cell-based, fluorescence, calcium; shares compounds with TAAR1 antagonist; counterscreen cell line, antagonist mode; inhibition, % at 3 µM; 2,400 compounds, 77% hits; in the data active = inhibition above about 22%;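 also: CHO-Ga16 host cells stimulated with ATP at an EC80 level; 0% = agonist EC80 plus vehicle and 100% = vehicle without agonist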
# TAAR1 ant conf: human TAAR1 antagonists, retest of hits, confirmation, cell-based, fluorescence; 2,400 compounds, 40% hits; TAAR1-expressing cells, fluorescence antagonist read-out; shares compounds with TAAR1 antagonist; inhibition, % at 3 µM; in the data active = inhibition above about 49%;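 also: CHO-Ga16 host cells challenged with agonist PEA near its EC80; 0% = agonist at EC80 plus vehicle and 100% = vehicle with no agonist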
# Ga16 ag counter: calcium activation in Ga16-expressing cells, counter-screen for TAAR1 antagonist project, cell-based, fluorescence | agonist counterscreen | 2,400 compounds, 18% hits | shares compounds with TAAR1 antagonist | activation, % at 3 µM; in the data active = activation above about 12%;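 also: 0% = vehicle wells and 100% = saturating stimulus response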
# TAAR1 ag count: TAAR1 activation by candidate antagonists – cell-based, fluorescence, counter-screen for TAAR1 antagonist project; shares compounds with TAAR1 antagonist; hTAAR1 cell line, agonist mode; activation, % at 3 µM; 2,400 compounds, 2% hits; in the data active = activation above about 37%;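 also: CHO cells stably expressing TAAR1 with calcium dye readout; 0% = DMSO vehicle and 100% = full agonist response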
# * hit, by the source's call; x = no result given. A selection: hits, their analogues and other compounds. The true share with any hit is near 4%.
SMILES,NTR1 ag,TAAR1 agonist,CHO parental Ca,OX1R antag-1,TAAR1 antagonist,OX1R antag-2,nonsel antag count,TAAR1 ant conf,Ga16 ag counter,TAAR1 ag count
O=C(COC(=O)Cc1ccsc1)Nc1ccc(Cl)cn1,1,6,-9,2,-4,5,x,x,x,x
CNc1nc(SCC(=O)Nc2ccc(Cl)c(Cl)c2)nc(N2CCOCC2)n1,1,1,-10,-18,6,8,x,x,x,x
CN1CCCCC(NC(=O)c2ccc(C#N)cc2)C1=O (stereo unspecified),x,0,x,x,4,x,x,x,x,x
COc1ccc(NC(=O)CN(C)C(=O)CCNC(=O)Nc2ccccc2)cc1,-1,9,x,x,-20,x,x,x,x,x
CN(C(=O)c1sc2nc(N3CCOCC3)c3c(c2c1N)CCCC3)c1ccccc1,9,8,-20,-28,59*,38,19,35,8,12
COc1cc(OC)cc(C(=O)Nc2cccc(-c3ccc(N4CCOCC4)nn3)c2)c1,0,11,-12,-26,55*,5,35*,39,6,8
C/C(=N\NC(=O)c1cc2ccccc2cc1O)c1cc2ccccc2o1,13,19,-6,4,60*,8,62*,88*,37*,34
O=C(C1=C[C@@H](c2csc3ccccc23)C[C@@H](OCc2ccc(CO)cc2)O1)N1CCOCC1,-5,32,-1,-2,57*,22,26*,35,6,6
CSCC[C@H](NS(=O)(=O)c1ccc(C)cc1)C(=O)N1CCC(C(=O)N[C@@H](Cc2ccc(O)cc2)C(=O)O)CC1,1,0,-7,-14,8,13,x,x,x,x
CC(OC(=O)c1cccc(-n2cnnn2)c1)C(=O)Nc1ccc(N(C)C)cc1 (stereo unspecified),-1,3,-10,0,-16,14,x,x,x,x
CN1C(=O)[C@@H]2[C@H](C1=O)[C@@H]1C(=O)Nc3ccccc3C(=O)N1[C@@H]2c1cccc(Br)c1,-1,1,-16,-5,-5,25,x,x,x,x
C=CCN1C(=O)c2ccc(C(=O)N3CCN(S(=O)(=O)c4cccc([N+](=O)[O-])c4)CC3)cc2C1=O,-2,19,-26,16,22,22,x,x,x,x
O=C(Nc1ccc(Br)cc1F)C1CCN(c2nnc(-n3cccc3)s2)CC1,7,-3,-13,-21,5,9,x,x,x,x
C=CCC[C@@H](Cc1ccc(F)cc1)C(=O)OC[C@@H](Cc1c[nH]c2ccccc12)NC(=O)[C@@H](CC=C)CC(=O)N(CCO)Cc1ccccc1,13,0,-14,-8,0,4,x,x,x,x
CCOC(=O)c1c(C)[nH]c(C)c1C(=O)CSc1nc2ccccc2c(=O)n1-c1ccccc1C,4,14,-35,-35,57*,26,26*,47,7,14
Cc1cc(C)c2c(N)c(C(=O)c3cccc(Cl)c3)sc2n1,4,17,-25,-10,63*,11,23*,40,6,3
COc1ccccc1-c1cc(NC(C)=O)c2ncc(-c3cccc(C(C)=O)c3)n2c1,x,3,x,x,86*,x,32*,53*,7,3
COc1ccnc(Oc2ccc(F)cc2)c1C(=O)N/C=N/OCc1ccc(F)cc1Cl,4,31,-11,-17,76*,22,41*,61*,14*,16
